Consider one compound from ChEMBL document CHEMBL1123413, “Synthesis and biological evaluation of 1-(1,2-benzisothiazol-3-yl)- and (1,2-benzisoxazol-3-yl)piperazine derivatives as potential antipsychotic agents” (J Med Chem, 1986).

One may read the LD50 as the dose at which mortality reaches 50%. Low readings indicate greater toxicity, high ones lower toxicity. A word on the IC50: it is the concentration that gives 50% inhibition. High values mean weaker potency, low ones greater potency. Broadly, the ED50 is the dose at which the effect has come halfway, by size or by number of responders.

Structures are written as SMILES.

A short description of data set [1]: Lethal dose after peroral administration in mouse. The settings on record: in vivo, po. The format is toxicity, organism-based.
Data set [2] concerns the target Gamma-aminobutyric acid receptor subunit gamma-1 (Rattus norvegicus, UniProt P23574). Put plainly: Inhibition of [3H]muscimol binding to Gamma-aminobutyric acid (GABA-A) receptor.
The species named for data set [3] is Mus musculus. Put plainly: Oral effective dose against norepinephrine-induced lethality in mouse. It is filed as functional. The method in brief: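 Groups of 10 nonfasted male mice dosed orally with test compound (initial 100 mg/kg) or vehicle (distilled H2O or 0.5% methocel). Active compounds retested at lower doses, 10 mice/dose, for dose response. ED50 by Berkson's method.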

The species entered for data set [4] is Mus musculus. Description: Oral effective dose against physostigmine-induced lethality in mouse. The format is functional. The method in brief: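 Groups of 10 nonfasted male mice dosed orally with test compound (initial 100 mg/kg) or vehicle (distilled H2O or 0.5% methocel). At 30 min, physostigmine given ip at 1.25 mg/kg, and lethality followed for up to 1 h. Active compounds retested at lower doses, 10 mice/dose, for dose response. ED50 by Berkson's method.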

For data set [5], the species on record is Mus musculus. Put plainly: Oral effective dose against spontaneous motor activity in mouse. The format is functional.
Data set [6] is filed under the species Rattus norvegicus. Description: Oral effective dose against ethanol potentiation in rat. It is filed as functional. The method in brief:
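Nonfasted male rats received test drug or vehicle (distilled H2O or 0.5% methocel). EtOH (10 mL of 20% solution/kg, ip) followed at 15, 30, 60 or 120 min post-drug; the vehicle group got it at 15 min. Rats were watched about 10–15 min for loss of righting reflex lasting 1 min. Dose response at peak time used 10/dose; ED50 by Berkson.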

The species entered for data set [7] is Rattus norvegicus. Description: Oral effective dose against hexobarbatial potentiation in rat. The format is functional. The method in brief: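 Hexobarbital sodium (40 mg/kg, ip) was given to nonfasted male rats 15, 30, 60 or 120 min after test drug, or 15 min after vehicle (distilled H2O or 0.5% methocel). Loss of righting reflex of 1-min duration was scored over about 10–15 min. Dose response at peak-effect time used 10 rats/dose; ED50 and fiducial limits by Berkson.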

For data set [8], the species on record is Rattus norvegicus. Put plainly: Oral effective dose against spontaneous motor activity in rat. It is filed as functional.
The species named for data set [9] is Rattus norvegicus. Description: Compound was tested for the inhibition of apomorphine-induced stereotype. It is filed as functional. The method in brief:
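In rats, oral test compound was scored for block of apomorphine-induced stereotypy as an in vivo dopamine-system measure. ED50 (mg/kg, po) and fiducial limits by Berkson's method.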

Sequence of Gamma-aminobutyric acid receptor subunit gamma-1 (P23574 whole entry): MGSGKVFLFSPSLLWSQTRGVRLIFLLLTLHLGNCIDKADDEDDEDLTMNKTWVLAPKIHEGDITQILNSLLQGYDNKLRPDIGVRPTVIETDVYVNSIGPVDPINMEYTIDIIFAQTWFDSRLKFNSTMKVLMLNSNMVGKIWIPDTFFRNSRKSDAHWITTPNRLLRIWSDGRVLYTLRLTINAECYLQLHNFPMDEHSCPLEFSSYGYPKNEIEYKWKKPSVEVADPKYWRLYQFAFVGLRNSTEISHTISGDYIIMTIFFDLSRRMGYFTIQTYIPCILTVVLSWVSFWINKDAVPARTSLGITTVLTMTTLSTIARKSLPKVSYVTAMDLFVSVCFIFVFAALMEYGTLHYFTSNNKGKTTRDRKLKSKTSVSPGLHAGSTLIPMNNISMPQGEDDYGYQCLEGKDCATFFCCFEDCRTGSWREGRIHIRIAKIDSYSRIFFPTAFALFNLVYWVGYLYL

`CSc1ccc2c(c1)N(CCC1CCCCN1C)c1ccccc1S2` (centres undefined) [THIORIDAZINE] yielded an LD50 in data set [1] of 250 mg/kg. The same compound yielded a 50% inhibitory concentration (IC50) in [2] of over 1000 nM. Also, the ED50 was 2.2 mg/kg in the data set filed under Mus musculus [3]; 45 mg/kg in the data set filed under Mus musculus [4]; 12.8 mg/kg in the data set filed under Mus musculus [5]; 56 mg/kg in the data set listed under Rattus norvegicus [6]; 27.3 mg/kg in the data set filed under Rattus norvegicus [7]; 33 mg/kg in the data set listed under Rattus norvegicus [8]. Further, in the data set listed under Rattus norvegicus [9], it took a dose of 280 mg/kg to reach the 50% effect level (ED50).
